# In ChEMBL document CHEMBL3392961, “Synthesis and in vitro characterization of cinnoline and benzimidazole analogues as phosphodiesterase 10A inhibitors” (Bioorg Med Chem Lett, 2015):
# Assays:
# [1] = target: cAMP and cAMP-inhibited cGMP 3',5'-cyclic phosphodiesterase 10A (Homo sapiens, UniProt Q9Y233); assay: Inhibition of human recombinant PDE10A catalytic domain pre-incubated for 5 mins before [3H]cAMP substrate addition and measured 20 mins post substrate addition by scintillation proximity assay
# [2] = target: cGMP-inhibited 3',5'-cyclic phosphodiesterase 3A (Homo sapiens, UniProt Q14432); assay: Inhibition of human recombinant PDE3A pre-incubated for 5 mins before [3H]cAMP substrate addition and measured 20 mins post substrate addition by scintillation proximity assay
# Summary of the method: (§1)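 Scintillation proximity assay on a fixed amount of recombinant human PDE enzyme, run across varying inhibitor concentrations. The tritiated cyclic nucleotide substrate was used at 1/3 of Km. Background was subtracted, counts were plotted against inhibitor concentration, and IC50 was fitted by non-linear regression. Values are mean ± SD from at least three experiments.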
# [3] = target: cGMP-inhibited 3',5'-cyclic phosphodiesterase 3B (Homo sapiens, UniProt Q13370); assay: Inhibition of human recombinant PDE3B pre-incubated for 5 mins before [3H]cAMP substrate addition and measured 20 mins post substrate addition by scintillation proximity assay; summary of the method: as §1
# [4] = target: 3',5'-cyclic-AMP phosphodiesterase 4A (Homo sapiens, UniProt P27815); assay: Inhibition of human recombinant PDE4A pre-incubated for 5 mins before [3H]cAMP substrate addition and measured 20 mins post substrate addition by scintillation proximity assay; summary of the method: as §1
# [5] = target: 3',5'-cyclic-AMP phosphodiesterase 4B (Homo sapiens, UniProt Q07343); assay: Inhibition of human recombinant PDE4B pre-incubated for 5 mins before [3H]cAMP substrate addition and measured 20 mins post substrate addition by scintillation proximity assay; summary of the method: as §1
# 3',5'-cyclic-AMP phosphodiesterase 4B, sequence (Q07343 whole entry): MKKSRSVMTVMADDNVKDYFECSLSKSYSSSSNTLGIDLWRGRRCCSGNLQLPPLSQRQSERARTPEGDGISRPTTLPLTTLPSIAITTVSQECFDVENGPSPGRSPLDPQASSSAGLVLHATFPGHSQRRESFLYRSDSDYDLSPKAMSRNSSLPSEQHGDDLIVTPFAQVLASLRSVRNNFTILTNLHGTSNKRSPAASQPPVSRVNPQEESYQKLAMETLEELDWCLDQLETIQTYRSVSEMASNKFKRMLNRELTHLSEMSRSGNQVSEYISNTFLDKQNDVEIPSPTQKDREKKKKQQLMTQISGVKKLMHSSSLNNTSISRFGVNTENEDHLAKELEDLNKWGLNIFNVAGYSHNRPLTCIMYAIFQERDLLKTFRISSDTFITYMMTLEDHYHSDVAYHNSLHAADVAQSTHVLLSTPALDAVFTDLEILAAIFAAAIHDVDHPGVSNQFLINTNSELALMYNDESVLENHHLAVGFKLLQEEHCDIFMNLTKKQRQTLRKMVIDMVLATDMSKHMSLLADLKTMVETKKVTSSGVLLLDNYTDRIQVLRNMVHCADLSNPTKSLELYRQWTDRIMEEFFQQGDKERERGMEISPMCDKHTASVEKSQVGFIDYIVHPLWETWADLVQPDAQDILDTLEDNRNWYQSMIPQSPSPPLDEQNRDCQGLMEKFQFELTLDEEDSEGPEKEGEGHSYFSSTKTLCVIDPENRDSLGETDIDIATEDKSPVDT
# cGMP-inhibited 3',5'-cyclic phosphodiesterase 3B, sequence (Q13370 whole entry): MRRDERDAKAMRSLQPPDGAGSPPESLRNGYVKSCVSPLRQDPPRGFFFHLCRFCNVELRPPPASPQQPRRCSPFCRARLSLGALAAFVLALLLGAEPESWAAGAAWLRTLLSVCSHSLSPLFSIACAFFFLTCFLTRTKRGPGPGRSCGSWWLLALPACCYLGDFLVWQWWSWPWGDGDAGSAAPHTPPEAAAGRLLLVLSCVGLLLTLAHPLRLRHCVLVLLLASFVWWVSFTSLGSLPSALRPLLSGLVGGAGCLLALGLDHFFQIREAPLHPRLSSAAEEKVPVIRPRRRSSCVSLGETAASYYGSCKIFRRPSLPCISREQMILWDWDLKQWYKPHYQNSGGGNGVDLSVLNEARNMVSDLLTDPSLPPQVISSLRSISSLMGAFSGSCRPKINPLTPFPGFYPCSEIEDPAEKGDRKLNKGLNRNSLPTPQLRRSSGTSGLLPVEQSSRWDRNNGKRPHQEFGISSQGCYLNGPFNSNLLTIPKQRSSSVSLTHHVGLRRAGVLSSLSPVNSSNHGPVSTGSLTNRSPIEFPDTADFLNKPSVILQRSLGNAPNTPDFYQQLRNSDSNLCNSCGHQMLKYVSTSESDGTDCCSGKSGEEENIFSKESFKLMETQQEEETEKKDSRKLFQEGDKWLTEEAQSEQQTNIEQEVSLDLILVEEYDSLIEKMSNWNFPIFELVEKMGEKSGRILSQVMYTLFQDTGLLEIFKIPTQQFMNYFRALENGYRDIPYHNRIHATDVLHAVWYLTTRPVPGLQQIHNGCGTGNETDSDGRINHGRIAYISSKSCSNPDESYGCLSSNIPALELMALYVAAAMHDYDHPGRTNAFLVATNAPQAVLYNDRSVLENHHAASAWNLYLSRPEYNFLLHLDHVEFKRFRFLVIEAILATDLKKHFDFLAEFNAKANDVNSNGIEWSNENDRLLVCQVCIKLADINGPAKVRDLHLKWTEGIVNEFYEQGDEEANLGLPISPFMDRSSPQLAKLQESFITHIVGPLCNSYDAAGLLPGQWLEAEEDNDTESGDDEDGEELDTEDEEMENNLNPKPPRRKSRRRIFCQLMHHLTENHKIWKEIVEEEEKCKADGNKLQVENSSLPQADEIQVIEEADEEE
# cAMP and cAMP-inhibited cGMP 3',5'-cyclic phosphodiesterase 10A, sequence (Q9Y233 whole entry, the tested form may be a part): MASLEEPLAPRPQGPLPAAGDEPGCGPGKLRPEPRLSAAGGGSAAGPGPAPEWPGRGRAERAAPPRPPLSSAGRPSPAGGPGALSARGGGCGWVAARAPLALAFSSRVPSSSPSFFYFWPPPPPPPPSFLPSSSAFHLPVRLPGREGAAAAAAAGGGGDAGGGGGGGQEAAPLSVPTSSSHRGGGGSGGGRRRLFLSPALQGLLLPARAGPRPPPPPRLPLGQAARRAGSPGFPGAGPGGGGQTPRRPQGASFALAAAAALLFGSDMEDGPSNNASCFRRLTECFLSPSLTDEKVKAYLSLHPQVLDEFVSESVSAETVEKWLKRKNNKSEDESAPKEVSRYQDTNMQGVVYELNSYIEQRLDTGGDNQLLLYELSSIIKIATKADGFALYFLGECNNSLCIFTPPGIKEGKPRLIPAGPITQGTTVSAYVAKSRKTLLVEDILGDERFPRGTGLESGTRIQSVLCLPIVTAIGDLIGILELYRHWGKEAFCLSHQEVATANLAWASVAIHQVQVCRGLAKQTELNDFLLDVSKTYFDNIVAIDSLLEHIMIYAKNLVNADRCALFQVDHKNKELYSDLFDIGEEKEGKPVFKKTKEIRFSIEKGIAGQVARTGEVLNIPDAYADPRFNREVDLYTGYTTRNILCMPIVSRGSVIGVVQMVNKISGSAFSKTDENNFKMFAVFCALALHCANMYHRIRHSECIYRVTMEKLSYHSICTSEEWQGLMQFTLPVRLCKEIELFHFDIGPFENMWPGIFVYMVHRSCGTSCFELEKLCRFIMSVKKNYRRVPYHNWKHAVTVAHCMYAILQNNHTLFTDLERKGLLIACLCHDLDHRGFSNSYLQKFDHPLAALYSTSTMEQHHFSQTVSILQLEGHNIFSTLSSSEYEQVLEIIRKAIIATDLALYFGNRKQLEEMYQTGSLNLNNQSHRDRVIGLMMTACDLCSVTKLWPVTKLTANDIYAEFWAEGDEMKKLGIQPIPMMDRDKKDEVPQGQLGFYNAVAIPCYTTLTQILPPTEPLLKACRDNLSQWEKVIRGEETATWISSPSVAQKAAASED
# 3',5'-cyclic-AMP phosphodiesterase 4A, sequence (P27815 whole entry): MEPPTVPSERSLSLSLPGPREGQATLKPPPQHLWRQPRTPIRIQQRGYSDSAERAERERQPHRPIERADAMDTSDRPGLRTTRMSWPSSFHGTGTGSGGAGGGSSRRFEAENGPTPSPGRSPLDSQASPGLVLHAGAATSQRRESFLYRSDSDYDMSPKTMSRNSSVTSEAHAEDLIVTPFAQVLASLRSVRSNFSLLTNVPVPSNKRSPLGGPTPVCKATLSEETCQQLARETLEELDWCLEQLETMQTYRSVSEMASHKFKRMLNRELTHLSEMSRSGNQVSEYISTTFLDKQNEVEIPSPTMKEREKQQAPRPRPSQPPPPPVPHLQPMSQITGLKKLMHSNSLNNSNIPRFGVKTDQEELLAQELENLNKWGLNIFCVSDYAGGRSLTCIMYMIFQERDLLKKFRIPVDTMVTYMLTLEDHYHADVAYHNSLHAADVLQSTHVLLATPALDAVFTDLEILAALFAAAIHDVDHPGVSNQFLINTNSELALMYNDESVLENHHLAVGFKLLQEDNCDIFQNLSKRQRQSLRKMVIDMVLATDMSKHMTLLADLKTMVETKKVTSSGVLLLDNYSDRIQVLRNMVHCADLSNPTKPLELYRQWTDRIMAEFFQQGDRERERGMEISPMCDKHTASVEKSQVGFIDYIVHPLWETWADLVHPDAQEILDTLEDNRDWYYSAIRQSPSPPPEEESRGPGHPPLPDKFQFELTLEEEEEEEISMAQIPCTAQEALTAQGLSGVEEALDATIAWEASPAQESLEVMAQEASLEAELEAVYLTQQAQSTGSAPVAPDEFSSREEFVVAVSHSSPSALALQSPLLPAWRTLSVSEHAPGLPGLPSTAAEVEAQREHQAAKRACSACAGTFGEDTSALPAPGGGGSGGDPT
# cGMP-inhibited 3',5'-cyclic phosphodiesterase 3A, sequence (Q14432 whole entry): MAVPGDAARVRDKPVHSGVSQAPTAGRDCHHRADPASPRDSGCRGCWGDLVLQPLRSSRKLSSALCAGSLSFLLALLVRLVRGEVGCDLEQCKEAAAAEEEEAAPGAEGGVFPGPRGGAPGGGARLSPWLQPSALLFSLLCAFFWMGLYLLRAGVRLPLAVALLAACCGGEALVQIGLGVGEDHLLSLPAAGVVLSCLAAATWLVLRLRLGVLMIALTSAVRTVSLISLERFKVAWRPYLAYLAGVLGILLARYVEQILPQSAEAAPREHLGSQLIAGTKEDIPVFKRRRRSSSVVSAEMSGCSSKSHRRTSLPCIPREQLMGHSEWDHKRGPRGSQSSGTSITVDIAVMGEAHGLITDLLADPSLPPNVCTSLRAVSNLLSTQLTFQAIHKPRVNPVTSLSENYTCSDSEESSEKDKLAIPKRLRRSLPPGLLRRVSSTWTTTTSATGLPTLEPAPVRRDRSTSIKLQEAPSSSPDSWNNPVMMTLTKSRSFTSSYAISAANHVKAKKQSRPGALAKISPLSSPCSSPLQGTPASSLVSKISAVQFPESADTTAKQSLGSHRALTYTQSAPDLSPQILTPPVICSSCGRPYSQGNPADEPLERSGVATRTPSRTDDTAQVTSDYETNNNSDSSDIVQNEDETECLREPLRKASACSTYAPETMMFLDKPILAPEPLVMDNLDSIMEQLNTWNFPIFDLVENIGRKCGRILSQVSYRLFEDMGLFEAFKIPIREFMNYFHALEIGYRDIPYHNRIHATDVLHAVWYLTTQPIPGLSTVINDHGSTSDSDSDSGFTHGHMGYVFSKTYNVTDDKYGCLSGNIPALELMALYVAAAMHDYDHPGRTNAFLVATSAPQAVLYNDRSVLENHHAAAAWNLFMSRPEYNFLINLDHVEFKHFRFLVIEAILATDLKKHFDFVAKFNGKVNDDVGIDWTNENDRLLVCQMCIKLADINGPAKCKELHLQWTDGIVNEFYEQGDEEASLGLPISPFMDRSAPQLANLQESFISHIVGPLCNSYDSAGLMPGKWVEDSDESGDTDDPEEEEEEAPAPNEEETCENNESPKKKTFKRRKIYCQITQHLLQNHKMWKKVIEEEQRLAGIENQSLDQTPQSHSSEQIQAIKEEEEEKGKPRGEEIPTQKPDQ
SMILES,IC50 ([1]; read-out: IC50) [µM],also measured
Cc1cc(-c2cnnc3ccccc23)cnc1N1CCC(O)(c2ccc(F)nc2)CC1,,IC50 [1]: Not Active
COc1cc2nncc(-c3ccc(N4CCC(C)(O)CC4)nc3)c2cc1OC,0.0184,
COc1cc2nncc(-c3ccc(N4CCC(O)(c5cccnc5)CC4)nc3)c2cc1OC,0.014,
COc1cc2c(-c3ccc(N4CCC(O)(c5cccnc5)CC4)nc3)cnnc2cc1OCc1ccccc1,1.55,
COc1cc2c(-c3ccc(N4CCC(C)(O)CC4)nc3)cnnc2cc1O,10.8,
Cc1cc(-c2cnnc3cc4c(cc23)OCO4)cnc1N1CCC(O)(c2ccc(F)nc2)CC1,,IC50 [1]: Not Active
COc1cc2nncc(-c3cnc(N4CCC(O)(c5ccc(Cl)nc5)CC4)c(C)c3)c2cc1OC,0.0098,
COc1cc2c(-c3cnc(N4CCC(O)(c5ccc(F)nc5)CC4)c(C)c3)cnnc2cc1OCc1ccccc1,0.35,
COc1cc2c(-c3cnc(N4CCC(O)(c5ccc(F)nc5)CC4)c(C)c3)cnnc2cc1OCc1ccc2ccccc2n1,0.518,
COc1ccc(-c2cccnc2Oc2ccc(C(=O)c3nc4ccccc4n3C)cc2)cc1,0.008,
Cn1c(C(=O)c2ccc(Oc3ncccc3-c3cccnc3)cc2)nc2ccccc21,0.00373,IC50 [2]: 167 µM; IC50 [3]: 234 µM; IC50 [4]: 40.3 µM; IC50 [5]: 25.9 µM
Cn1c(C(=O)c2ccc(Oc3ncccc3C(=O)c3ccccc3)cc2)nc2ccccc21,,IC50 [1]: Not Active
COc1ccc(C(=O)c2cccnc2Oc2ccc(C(=O)c3nc4ccccc4n3C)cc2)cc1,,IC50 [1]: Not Active

# Continued, in another order:
IC50 ([1]; read-out: IC50) [µM],SMILES,also measured
4.25,COc1cc2c(-c3ccc(N4CCC(C)(O)CC4)nc3)cnnc2cc1OCc1ccccc1,
6.62,COc1cc2c(-c3ccc(N4CCC(O)(c5cccnc5)CC4)nc3)cnnc2cc1O,
0.00152,COc1cc2nncc(-c3cnc(N4CCC(O)(c5cccnc5)CC4)c(C)c3)c2cc1OC,IC50 [2]: 3.07 µM; IC50 [3]: 4.11 µM; IC50 [4]: 7.83 µM; IC50 [5]: 8.73 µM
0.00286,COc1cc2nncc(-c3cnc(N4CCC(O)(c5ccc(F)nc5)CC4)c(C)c3)c2cc1OC,IC50 [2]: 3.7 µM; IC50 [3]: 6.54 µM; IC50 [4]: 25.4 µM; IC50 [5]: 30.6 µM
0.00552,COc1cc2nncc(-c3cnc(N4CCC(O)(c5cccnc5)CC4)c(Cl)c3)c2cc1OC,
0.0793,COc1cc2c(-c3cnc(N4CCC(O)(c5ccc(F)nc5)CC4)c(C)c3)cnnc2cc1OCCCF,
0.0186,Cn1c(C(=O)c2ccc(Oc3ncccc3-c3ccccc3)cc2)nc2ccccc21,
> 1.9,CC(=O)N1CCC(C(=O)c2cccnc2Oc2ccc(C(=O)c3nc4ccccc4n3C)cc2)CC1,
